The source made the active and inactive calls. The calls are words filed in the database; no cut-off is given here.
Legend:
[1] = Retention time of the compound in mouse liver microsomes by LC-MS/MS method; type: ADME
Plasma [2] = test: Drug level in mouse plasma treated with at 5 mg/kg, ip cmpound-4 assessed as compound formation; conditions: in vivo
QBI293 [3] = test: Stabilization of microtubule in human QBI293 cells assessed as increase in acetylated alpha-tubulin up to 1 uM incubated for 4 hrs; type: cell-based
QBI293 [4] = test: Cytotoxic activity against human QBI293 cells assessed as reduction in cel viability incubated for 24 hrs by alamar blue assay; type: functional, cell-based
Method in brief: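 QBI293 cells seeded 10,000/well, grown overnight at 37°C, 5% CO2, then exposed in triplicate to a nM–µM range (diluted from 20 mM DMSO stocks; 0.25% DMSO vehicle as 0% toxicity, 100 µM tubercidin as 100%) for 18 h. Alamar Blue was then added at 10% of well volume for another 6 h. Fluorescence read at ex 550/em 590 nm. Percent cytotoxicity was derived from RFUs.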

[5] = Half life in rat plasma at 5 mg/kg, ip; type: ADME, organism-based
Plasma [6] = test: Drug metabolism in mouse plasma assessed as formation of (S)-4-(5-chloro-7-((1,1,1-trifluoropropan-2-yl)amino)-[1,2,4]triazolo[1,5-a]pyrimidin-6-yl)-3,5-difluorophenol at 5 mg/kg, ip; conditions: in vivo
Plasma [7] = test: Drug metabolism in mouse plasma assessed as formation of (S)-3-(4-(5-chloro-7-((1,1,1-trifluoropropan-2-yl)amino)-[1,2,4]triazolo[1,5-a]pyrimidin-6-yl)-3,5-difluorophenoxy)propanoic acid at 5 mg/kg, ip; conditions: in vivo
Mus musculus = test: In-vivo stabilization of microtubule in normal mouse assessed as increase in acetylated alpha-tubulin at 5 mg/kg, ip administered as two doses after 1 day; type: functional, organism-based
Brain [8] = test: Drug level in rat brain at 5 mg/kg, ip administered as single dose after 4 hrs; type: ADME, organism-based; conditions: in vivo
Brain [9] = test: Drug level in rat brain at 5 mg/kg, ip administered as two repeated doses separated by 4 hrs interval; type: ADME, organism-based; conditions: in vivo
[10] = Half life in rat brain at 5 mg/kg, ip; type: ADME, organism-based

## C[C@H](Nc1c(-c2c(F)cc(O)cc2F)c(Cl)nc2ncnn12)C(F)(F)F
[1]
  Retention_time: 6.73 min
Plasma [2]
  Drug metabolism: metabolite_detected
QBI293 [3]
  inhibition: inactive
QBI293 [4]
  Activity: inactive

## C[C@H](Nc1c(-c2c(F)cc(OCCC(=O)O)cc2F)c(Cl)nc2ncnn12)C(F)(F)F
[1]
  Retention_time: 6.9 min
Plasma [2]
  Drug metabolism: metabolite_detected
QBI293 [3]
  inhibition: inactive
QBI293 [4]
  Activity: inactive

## C[C@H](Nc1c(-c2c(F)cc(OCCCO)cc2F)c(Cl)nc2ncnn12)C(F)(F)F
[1]
  Retention_time: 6.91 min
[5]
  half-life: 2.5 h
Plasma [6]
  Drug metabolism: metabolite_detected
Plasma [7]
  Drug metabolism: metabolite_detected
Mus musculus
  Activity: Active
Brain [8]
  Drug uptake: Active
Brain [9]
  Drug uptake: Active
QBI293 [3]
  inhibition: Active
[10]
  half-life: 7 h
QBI293 [4]
  Activity: Active

— ChEMBL document CHEMBL3632613, “Pharmacokinetic, pharmacodynamic and metabolic characterization of a brain retentive microtubule (MT)-stabilizing triazolopyrimidine” (Bioorg Med Chem Lett, 2015)
